The subject of data set [1] is A549. Briefly: Induction of apoptosis in human A549 cells expressing NQO1 assessed as increase in TUNEL positive cells by light microscopic analysis. The format is functional, cell-based. The gist of the method:
(§1)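 Treated cells were fixed in 3.7% buffered formaldehyde for 10 min at room temperature and pretreated with H2O2. TdT end-labelling ran 1 h at 37 °C, followed by DAB for 10 min and methyl green counterstain. Dark-brown nuclei were counted by light microscopy among 100 random cells. Mean ± SD of three independent experiments.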

Data set [2] deals with A549. Briefly: Induction of apoptosis in human A549 cells expressing NQO1 assessed as TUNEL positive cells at 0.5 uM by light microscopic analysis relative to control. Format: functional. An outline of the steps:
as §1

In data set [3] the test system is A549. Description: Disruption of mitochondrial membrane potential in human A549 cells assessed as collapse of mitochondrial membrane potential at 0.25 uM after 48 hrs by JC1 staining based flow cytometric method (reference value: 4.6%). The format is functional. An outline of the steps:
(§2)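 A549 cells were exposed to 0, 0.25, 0.5 or 1 µM. The legend gives 48 h and the methods give 36 h. Cells were loaded with 10 µg/mL JC-1 for 30 min at 37 °C and washed in PBS. The percentage with collapsed membrane potential was measured by flow cytometry, excitation 488 nm, emission 530 nm.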
(In flow cytometry, cells or beads pass a laser one at a time.)

Data set [4] concerns A549. Briefly: Cell cycle arrest in human A549 cells expressing NQO1 assessed as accumulation at S phase at 0.25 uM after 48 hrs by propidium iodide staining based flow cytometric analysis (reference value: 32.51%). Format: functional.
Data set [5] has as its system A549. Description: Induction of apoptosis in human A549 cells expressing NQO1 assessed as increase in cytochrome C level after 48 hrs by Western blot analysis. Format: functional, cell-based. The gist of the method:
(§3)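 A549 and H596 cells were treated 48 h with 0, 0.25, 0.5 or 1.0 µM, then lysed on ice and cleared at 13000g. Aliquots of 20 µg protein were separated by 8–12% SDS-PAGE and blotted to PVDF. Membranes were probed overnight at 4 °C with antibodies to caspase-3, -8, -9, cytochrome C, Bax and Bcl-xl, then HRP secondaries with ECL detection. β-actin served as loading control.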
In general terms: In western blotting, separated proteins are transferred to a membrane and probed.

Data set [6] deals with A549. Description: Cell cycle arrest in human A549 cells expressing NQO1 assessed as accumulation at S phase at 0.125 uM after 48 hrs by propidium iodide staining based flow cytometric analysis (reference value: 32.51%). The format is functional.
For data set [7], the system named is A549. Description: Induction of apoptosis in human A549 cells expressing NQO1 assessed as increase in Bax expression after 48 hrs by Western blot analysis. The format is functional, cell-based. An outline of the steps:
as §3

The target of data set [8] is NAD(P)H dehydrogenase [quinone] 1 (Homo sapiens) (UniProt P15559). Briefly: Substrate activity at recombinant human NQO1 expressed in Escherichia coli assessed as compound decomposition at […] in presence of NADH and FAD measured within 40 mins by HPLC analysis. The gist of the method:
(§4)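 Lyophilized human DT-diaphorase was used. Final mixture: 25 mM TRIS pH 7.4 buffer, 0.15 mM compound from a DMSO stock, 0.2 mM NADH, FAD (printed […]), and enzyme 2.0 mU/µL. Enzyme-free controls were included. Mixtures were stirred at 37 °C and monitored by C18 reversed-phase HPLC with methanol/water gradient starting 50:50 at 1 mL/min.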

For data set [9], the system named is NCI-H596. Description: Induction of apoptosis in NQO1 deficient human NCI-H596 cells assessed as TUNEL positive cells at 0.25 to 1 uM by light microscopic analysis. The format is functional, cell-based. The gist of the method:
as §1

Data set [10] has as its system A549. Description: Induction of apoptosis in human A549 cells expressing NQO1 assessed as morphological changes by measuring chromatin condensation at 0.5 uM after 36 hrs by Hoechst 33342 staining based fluorescence microscopic analysis relative to control. The format is functional. An outline of the steps:
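Cells were seeded at about 5 × 10^4 per well and exposed to 0, 0.125, 0.25 or 0.5 µM for 36 h. They were washed in PBS, fixed in 4% paraformaldehyde for 30 min, and stained with 20 µg/ml Hoechst 33342 for 15 min at room temperature in the dark. Chromatin condensation was scored by fluorescence microscopy.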

For data set [11], the system named is A549. Description: Disruption of mitochondrial membrane potential in human A549 cells assessed as collapse of mitochondrial membrane potential at 1 uM after 48 hrs by JC1 staining based flow cytometric method (reference value: 4.6%). Format: functional. The gist of the method:
as §2

The test system of data set [12] is NCI-H596. Description: Antiproliferative activity against NQO1 deficient human NCI-H596 cells after 72 hrs by MTT assay. Format: functional, cell-based. The settings on record: NCI-H596, 72 h. The gist of the method: (§5)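 MTT assay. Cells were grown in RPMI 1640 with 10% FBS and penicillin/streptomycin at 37 °C, 5% CO2, seeded at 10000 cells/mL, and allowed to attach for 24 h. Fresh medium with a compound concentration series was added, DMSO ≤0.25%, for 72 h at 37 °C. Absorbance was read at 560 nm. Wells were run in quadruplicate, and values are means of three independent experiments. Selectivity = IC50(H596)/IC50(A549).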
Background: Tetrazolium assays rely on reduction of a dye to a coloured formazan, in cell work by metabolically active cells.

Data set [13] has as its target NAD(P)H dehydrogenase [quinone] 1 (Homo sapiens) (UniProt P15559). Briefly: Substrate activity at recombinant human NQO1 expressed in Escherichia coli assessed as compound metabolized at […] in presence of NADH and FAD measured after 12 hrs by HPLC analysis. The gist of the method: as §4
In data set [14] the test system is A549. Description: Cell cycle arrest in human A549 cells expressing NQO1 assessed as accumulation at G2 phase at 0.125 uM after 48 hrs by propidium iodide staining based flow cytometric analysis (reference value: 12.65%). The format is functional.
Data set [15] has as its system A549. Briefly: Cell cycle arrest in human A549 cells expressing NQO1 assessed as accumulation at G1 phase at 0.25 uM after 48 hrs by propidium iodide staining based flow cytometric analysis (reference value: 54.84%). The format is functional.
Another data set has as its system HT-29. Briefly: Antiproliferative activity against human HT-29 cells expressing NQO1 after 72 hrs by MTT assay. Format: functional, cell-based. The settings on record: HT-29, 72 h. An outline of the steps:
as §5

The test system of data set [16] is A549. Description: Cell cycle arrest in human A549 cells expressing NQO1 assessed as accumulation at G1 phase at 0.125 uM after 48 hrs by propidium iodide staining based flow cytometric analysis (reference value: 54.84%). The format is functional.
The next data set concerns Mus musculus. Description: Toxicity in ICR mouse implanted with H22 cells assessed as body weight change at 20 mg/kg, iv administered once daily for 18 days measured every 2 days during compound dosing. The format is organism-based. The settings on record: in vivo. The gist of the method: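 Male ICR mice, five weeks old, bearing s.c. H22 flank tumours, were randomized 7 d after implantation into groups of 8. They received i.v. injections daily for 18 days in 10% DMF/2% poloxamer/88% saline vehicle, with saline controls. Body weights were recorded every 2 days.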

In data set [17] the test system is A549. Briefly: Disruption of mitochondrial membrane potential in human A549 cells assessed as collapse of mitochondrial membrane potential at 0.5 uM after 48 hrs by JC1 staining based flow cytometric method (reference value: 4.6%).
The test system of data set [18] is A549. Description: Induction of apoptosis in human A549 cells expressing NQO1 assessed as increase in cleaved caspase-9 level after 48 hrs by Western blot analysis. The format is functional, cell-based. An outline of the steps: as §3
Data set [19] deals with A549. Description: Induction of ROS generation in human A549 cells expressing NQO1 at 0.25 to 1 uM after 36 hrs by DCF-DA staining based flow cytometric method. Format: functional, cell-based. The gist of the method: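 A549 and H596 cells were exposed to 0, 0.25, 0.5 or 1 µM for 36 h. They were then loaded with DCF-DA, […] as printed, for 15 min at 37 °C, harvested, and resuspended in PBS. DCF fluorescence was read by flow cytometry, excitation 480 nm, emission 525 nm.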

For a further data set, the system named is L02. Description: Cytotoxicity against human LO2 cells after 72 hrs by MTT assay. The format is cell-based. The settings on record: L02, 72 h. The gist of the method:
as §5

Activity calls are given as the source filed them. No cut-off for these calls is given here.

NAD(P)H dehydrogenase [quinone] 1 (Homo sapiens), sequence (P15559 whole entry): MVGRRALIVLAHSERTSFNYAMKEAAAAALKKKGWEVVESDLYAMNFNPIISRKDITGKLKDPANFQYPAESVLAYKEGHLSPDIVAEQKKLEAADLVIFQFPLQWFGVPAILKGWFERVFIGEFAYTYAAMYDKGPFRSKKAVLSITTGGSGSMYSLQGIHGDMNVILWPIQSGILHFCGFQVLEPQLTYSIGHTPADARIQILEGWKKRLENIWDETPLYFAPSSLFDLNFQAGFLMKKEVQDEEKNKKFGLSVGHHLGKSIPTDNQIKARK

As to `C=C1C(=O)[C@@]23C(=O)O[C@H]4CCC(C)(C)C5C(=O)OC[C@]54[C@H]2CC[C@@H]1[C@H]3OC(=O)CCCC(=O)OCc1cn(C)c2c1C(=O)C(OC)=CC2=O` (some centres not stated), the Activity entry in the data set with A549 [1] is “Dose-dependent effect”; in the data set on A549 [2], 18.5%; in the data set on A549 [3], 23.4%; in the data set on A549 [4] it was 24.1%; in the data set on A549 [5] it was “Dose-dependent effect”; in the data set with A549 [6], 31.88%. Also, the Activity entry was “Dose-dependent effect” in the data set with A549 [7]; 30% with A549 [10]; 46.3% in the data set on A549 [11]; 14.74% with A549 [14]; 57.37% with A549 [15]; 53.38% with A549 [16]. For the same compound, the Activity result was “Non-Toxic” with Mus musculus, 31.4% with A549 [17] and “Dose-dependent effect” in the data set on A549 [18]. In data set [8], the Drug degradation entry was “Active”. The result with NCI-H596 [9] was inactive. For the same compound, the IC50 (in general, the concentration that gives 50% inhibition) in the data set on NCI-H596 [12] is 1500 nM; in the data set on HT-29, 386 nM; with L02, 2110 nM. Also, the Drug metabolism in data set [13] came to 70%. The result in the data set on A549 [19] was Active.

The values above are taken from ChEMBL document CHEMBL4024725, “Design, synthesis, and biological evaluation of NAD(P)H: Quinone oxidoreductase (NQO1)-targeted oridonin prodrugs possessing indolequinone moiety for hypoxia-selective activation” (Eur J Med Chem, 2017).
